According to the RNAGym collection of RNA variant scans (doi:10.1038/nmeth.2970):

B1: NELF-E aptamer (parent)
chain: CCCAACGACUGCCGAGCGAGAUUACGCUUGAGCGCCCCACUGAGGAUGCCCACGGGCGAUUGGGGCACGG

Variants of: B1
Assay: HiTS-RAP
Settings: with NELF-E (Drosophila)
In short: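 Aptamer DNA templates carrying a T7 promoter and ter site were sequenced on an Illumina GAIIx flowcell, then transcribed in situ by T7 RNA polymerase and halted by GST-Tus (30 minutes, 37°C). Clusters were imaged after 30-minute room-temperature equilibration with NELF-E-mOrange at 0.064 to 1000 nM in HEPES binding buffer, and only the first binding curve was used. Intensities were normalised to sequencing intensity and averaged per sequence. Kd came from weighted Hill fits, keeping fits with variance below 1,000,000.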
In the case of CCCAACGACUUCCGAGCGAGAUUACGCUUGAGCGCCCCACUGAGGAUGCCCACGGGCGAUUGGGACACGG, the Kd is reported as 5.5 nM.
CCCAACGACUGCCGAGCGAGAUUACGCUUGAGCGCCCCACUGAGGAUGCCCACAGGCGAUUGGGGCACGG gave a Kd of 11.8 nM.
CCCACCGACUGCCGAGCGAGAUUACGCUUGAGCGCCCCACUGAGGAUGCCCACGGGCGAUUGGGGCACGG was tested, and the Kd was 6.55 nM.
Work on CCCAACGGCUGCCGAGCGAGAUUACGCUUGAGCGCCCCACUGAGGAUGCCCACGGGCGUUUGGGGCACGG yielded a Kd of 57.1 nM.
CCCAACGAGUGCCGAGCGAGAUUACGCUUGAGCGCCCCACUGAGGGUGCCCACGGGCGAUUGGGGCACGG gave a Kd of 47.4 nM.
Variant CCCUACGACUGCCGAGCGAGAUUACGCUUGAGCGCCCCUCUGAGGAUGCCCACGGGCGAUUGGGGCACGG has a Kd of 31.1 nM.
Work on CCCGACGACUGCCGAGCGCGAUUACGCUUGAGCGCCCCACUGAGGAUGCCCACGGGCGAUUGGGGCACGG yielded a Kd of 4.21 nM.
Work on CCCAACGACUGCCGAGCGAGAGUACGCUUGAGCGCCCCACUAAGGAUGCCCACGGGCGAUUGGGGCACGG yielded a Kd of 49.8 nM.
CCCAACGACUGCCGAGCGAGAUUACGCUUGAGCGCCCCAGUGAGGAUGCCCACGGGCGAUUGGGGCACGG gave a Kd of 5.55 nM.
CCCAACGACUGCCGAGCGAGAUUACGCUUGAGCGCCCCACUGAGGUUGCCCACGGGCGAUUGGGGCACGG was tested, and the Kd was 63.2 nM.
CCCAACGAGUGCCGAACGAGAUUACGCUUGAGCGCCCCACUGAGGAUGCCCACGGGCGAUUGGGGCACGG showed a Kd of 5.72 nM.
With CCCAACGUCUGCCGAGCGAGAUUACGCUUGAGCGCCCCACUGAGGAUGCCCACGGGCGAUUGGAGCACGG the Kd was 8.34 nM.
Work on CCCAACGACUGCCGAGCGAGAUUGCGCUUGAGCGCCCCACUGAGGAUGCCCACGGGCGAUUAGGGCACGG yielded a Kd of 26.1 nM.
For CCCAAGGACUGCCGAGCGAGAUUACGCUUGAGCGCCCCACUGAGUAUGCCCACGGGCGAUUGGGGCACGG, the Kd was 9.94 nM.
Variant CCCAACGACUGGCGAGCGAGGUUACGCUUGAGCGCCCCACUGAGGAUGCCCACGGGCGAUUGGGGCACGG has a Kd of 7.12 nM.
ACCAACGACUGCCGAGCGAGAUUACGCUUGAGCGCCCCACUGAGGAUGCCCACGGGCGAUUGGGGCACGG gave a Kd of 4.94 nM.
For CCCGACGACUGCCGAGCGAGAUUACGCUUGAGCGCCCCACUGAGGAUGCCCACGGGCGAAUGGGGCACGG, the Kd was 10.6 nM.
With CCCAACGACGACCGAGCGAGAUUACGCUUGAGCGCCCCACUGAGGAUGCCCACGGGCGAUUGGGGCACGG the Kd was 6.15 nM.
For CCCAACGACUGCGGAGCGAGAUUACGCUUGAGCGCCCCACUGAGGAUGUCCACGGGCGAUUGGGGCACGG, the Kd was 31.9 nM.
CCCAACGACUGCCGAGCGAGAUUACGCUUGAGCGCCCCACGGAGGAUGCCCACGCGCGAUUGGGGCACGG gave a Kd of 6.95 nM.
Work on CCCAACGACUGCCGAGCGGGAUUACGCUUGAGCGCCCCACUGAGGAUGCCCACGGGCGAUUGGGGCUCGG yielded a Kd of 5.89 nM.
Variant CCCAACGACUGCCGAGCGAGAUGACGCUUGAGCGCCCCACUGAGGAUGGCCACGGGCGAUUGGGGCACGG has a Kd of 7.29 nM.
For CCCAACGAGUGCCGAGCGAGAUUACGCUUGAGCGCUCCACUGAGGAUGCCCACGGGCGAUUGGGGCACGG, the Kd was 8.98 nM.
Work on CCCAACGACUGCGGAGCGAGAGUACGCUUGAGCGCCCCACUGAGGAUGCCCACGGGCGAUUGGGGCACGG yielded a Kd of 5.27 nM.
CCCAACGACUGCCGAGCGAGAUUACGCUUGAGCGCCCCACUGAGGAUGCCCACGAGCGAUUGGGGCACGG showed a Kd of 7.36 nM.
Variant CCCAACGACUGCCGAGCGAGAUUACGCUUGAGCGCCCCACUGAGGAUGCCCACGGGCGAUUGGGUCUCGG has a Kd of 8.45 nM.
Work on CCCUACGACUGGCGAGCGAGAUUACGCUUGAGCGCCCCACUGAGGAUGCCCACGGGCGAUUGGGGCACGG yielded a Kd of 5.79 nM.
For CCCAACGACUGCAGAGCGAGAUUGCGCUUGAGCGCCCCACUGAGGAUGCCCACGGGCGAUUGGGGCACGG, the Kd was 9.1 nM.
In the case of CCCAACGACUGCCGAGCGAGAUUACGCUUGAGCGCCCUACGGAGGAUGCCCACGGGCGAUUGGGGCACGG, the Kd is reported as 7.77 nM.
CCCAGCGACUGCCGAGCGAGAUUACGCUUGAGCGCCCCACUGAGGAUGCCCACGGACGAUUGGGGCACGG showed a Kd of 11.2 nM.
CCCAACUACUGCCGAACGAGAUUACGCUUGAGCGCCCCACUGAGGAUGCCCACGGGCGAUUGGGGCACGG showed a Kd of 6.97 nM.
CCCAACGACUGCGGAGCGAGAUUACGCUUGAGCGCCCCACUUAGGAUGCCCACGGGCGAUUGGGGCACGG gave a Kd of 5.35 nM.
CCCCACGACUGCCGAGCGAGAUGACGCUUGAGCGCCCCACUGAGGAUGCCCACGGGCGAUUGGGGCACGG showed a Kd of 7.29 nM.
With CCCAACUACUGCCGAGCGAGAUUUCGCUUGAGCGCCCCACUGAGGAUGCCCACGGGCGAUUGGGGCACGG the Kd was 6.81 nM.
Work on CCCAACUACUGCCGAGCGAGAUUACGCUUGAGCGCCCCACUGAGGAUGCCCACGGGCGAUUGGGACACGG yielded a Kd of 4.96 nM.
In the case of CCCAACGUCUGCCGUGCGAGAUUACGCUUGAGCGCCCCACUGAGGAUGCCCACGGGCGAUUGGGGCACGG, the Kd is reported as 7.15 nM.
With CCCAACGACUGCGGAGCGAGAUUACGCUUUAGCGCCCCACUGAGGAUGCCCACGGGCGAUUGGGGCACGG the Kd was 6.03 nM.
In the case of CCCAAGGACUGCCAAGCGAGAUUACGCUUGAGCGCCCCACUGAGGAUGCCCACGGGCGAUUGGGGCACGG, the Kd is reported as 5.15 nM.
Work on CCCAACGACUGCCGAGCGAGAUUACGCUUGAGCGCCCCACUGAGGAUGCCCACGGGCGAUUGCGGCACGG yielded a Kd of 33.8 nM.
Work on CCCAACGACUGCCGAGCGAGAUUACGCUGGAGCGCCCCAUUGAGGAUGCCCACGGGCGAUUGGGGCACGG yielded a Kd of 56.1 nM.
With CCCAACGACGGCCGAGCGAGAUUACGCUUGAGCGCACCACUGAGGAUGCCCACGGGCGAUUGGGGCACGG the Kd was 9.48 nM.
With CCCAACGACGGCCGAGCGAGAUUACGCUUGAGCGCGCCACUGAGGAUGCCCACGGGCGAUUGGGGCACGG the Kd was 6.55 nM.
Variant CCCAACGACUGCCGAGCGAGAUUGCGCUUGAGGGCCCCACUGAGGAUGCCCACGGGCGAUUGGGGCACGG has a Kd of 8.38 nM.
For CCCAACGACUGCCGAGCGAGAUUACGCUUGAGCGCCCCACGGAGGUUGCCCACGGGCGAUUGGGGCACGG, the Kd was 62.9 nM.
In the case of CCCAACGACUGGCGAGCGAGAUUACGCUUGGGCGCCCCACUGAGGAUGCCCACGGGCGAUUGGGGCACGG, the Kd is reported as 7.14 nM.
Work on CCCAACUACUGCCGAGCGAGAUUACGCUUGAGUGCCCCACUGAGGAUGCCCACGGGCGAUUGGGGCACGG yielded a Kd of 6.35 nM.
CCCGACGACUGCCGAGCGAGAUUACGCUUGAGCGCCCCACUGAGGAUGCCCACGGGCGAUAGGGGCACGG was tested, and the Kd was 37.8 nM.
Work on CCCAACGACUGCCGAUCGAGAUGACGCUUGAGCGCCCCACUGAGGAUGCCCACGGGCGAUUGGGGCACGG yielded a Kd of 5.85 nM.
CCCAACGUCUGCCGAGCGAGAUUACGCUUGAGCGCCCCACUGAGGAUGCCCACGGGCGAUUGGGGUACGG was tested, and the Kd was 5.31 nM.
CCCAACGACUGCCGAGCGAAAUUGCGCUUGAGCGCCCCACUGAGGAUGCCCACGGGCGAUUGGGGCACGG gave a Kd of 6.46 nM.
Variant CCCAACGACUGGCGAGCGAGAUUACGCUUGAGCGCCCCACUGAGGAUGCCCACAGGCGAUUGGGGCACGG has a Kd of 18.2 nM.
CCCAACGACUGCCGAGCGAGAUUACGCUUGAGCGCCCCACGUAGGAUGCCCACGGGCGAUUGGGGCACGG showed a Kd of 5.09 nM.
Work on CCCAACGACUGCCGAGUGAGAUUGCGCUUGAGCGCCCCACUGAGGAUGCCCACGGGCGAUUGGGGCACGG yielded a Kd of 5.54 nM.
Variant CCCUACGAGUGCCGAGCGAGAUUACGCUUGAGCGCCCCACUGAGGAUGCCCACGGGCGAUUGGGGCACGG has a Kd of 5.93 nM.
CCCAACGACUGCCGUGCGAGAUUACGCUUGAGCGCCCCACUGAGGAUGCCCACGGGCGAUUGGGGCACGG showed a Kd of 5.65 nM.
CCCAAUGACUGCCGAGCGAGAUUACGCUUGAGCGCCCCACGGAGGAUGCCCACGGGCGAUUGGGGCACGG gave a Kd of 5.16 nM.
With CCCAGCUACUGCCGAGCGAGAUUACGCUUGAGCGCCCCACUGAGGAUGCCCACGGGCGAUUGGGGCACGG the Kd was 6.59 nM.
Variant CCCAACGACUGCCGAGCGAGUUGACGCUUGAGCGCCCCACUGAGGAUGCCCACGGGCGAUUGGGGCACGG has a Kd of 6.73 nM.
Work on CCCAACGGCUGCCGAGGGAGAUUACGCUUGAGCGCCCCACUGAGGAUGCCCACGGGCGAUUGGGGCACGG yielded a Kd of 5.53 nM.
In the case of CCCAACGACUGCCGAGCGUGAUUACGCUUGAGCGCCCCACUGAGGAUGCCCACGGGCGAUUGGGGCACGG, the Kd is reported as 5.02 nM.
Variant CCCAAGGACUGCCGAGCGAGAUUACGCUUGAGCGCCCCACGGAGGAUGCCCACGGGCGAUUGGGGCACGG has a Kd of 5.12 nM.
Variant CCCAACGACUGCCGAGCGAGAUUACGCUUGAGCGCCCCACUGAGGAUGCCCACGGGCGAUUGGGGAACGG has a Kd of 4.61 nM.
In the case of CCCAACGUCUGCUGAGCGAGAUUACGCUUGAGCGCCCCACUGAGGAUGCCCACGGGCGAUUGGGGCACGG, the Kd is reported as 4.96 nM.
In the case of CCCAACGUCCGCCGAGCGAGAUUACGCUUGAGCGCCCCACUGAGGAUGCCCACGGGCGAUUGGGGCACGG, the Kd is reported as 5.96 nM.
CCCAACGACUGCCGAGCGAGAUUACGCUUGAGCGCCCCACUGAGGAUGCCCACAAGCGAUUGGGGCACGG was tested, and the Kd was 26.2 nM.
In the case of CCCAACGGCUGCCGAGCGAGAUUACGCUUGAGCGCCCCACUGAGGAUGCCCAUGGGCGAUUGGGGCACGG, the Kd is reported as 4.94 nM.
In the case of CCCAACGGCUGCCGAGCGAGAUUACGCUAGAGCGCCCCACUGAGGAUGCCCACGGGCGAUUGGGGCACGG, the Kd is reported as 7.95 nM.
In the case of CCCAACGACUGCCGAUCGAGAUUACGCUUGAGCGCCCCACUGAGGAUGCCCUCGGGCGAUUGGGGCACGG, the Kd is reported as 19.7 nM.
For CCCAACGACUGCCGAGCGAGAGUACGCUUGAGCGCCCCACUGAGGAUGCCCAAGGGCGAUUGGGGCACGG, the Kd was 4.91 nM.
CCCAACGUCUGCCGAGCGAGAUUACGCUUGAGCGCCCCACUGAGGAAGCCCACGGGCGAUUGGGGCACGG was tested, and the Kd was 15.7 nM.
With CCCAGUGACUGCCGAGCGAGAUUACGCUUGAGCGCCCCACUGAGGAUGCCCACGGGCGAUUGGGGCACGG the Kd was 5.92 nM.
CCCAACGUCUGCCGAGCGAGAUUACGCUUGAGCGUCCCACUGAGGAUGCCCACGGGCGAUUGGGGCACGG showed a Kd of 12.5 nM.
Variant CCCAGCGACUGCCGAGCGAGAUUACGCUUGUGCGCCCCACUGAGGAUGCCCACGGGCGAUUGGGGCACGG has a Kd of 5.74 nM.
CCCAACGACUGCGGAGCGAGAUUACGCUUGAGCGCCCCACUGAGGAUGCCCACGGGCGAUUGGGGCUCGG gave a Kd of 7.5 nM.
CCCAACGACUGCCGAGCGAGAUUACGCCGGAGCGCCCCACUGAGGAUGCCCACGGGCGAUUGGGGCACGG was tested, and the Kd was 8.69 nM.
In the case of CCCAACGAGUGCCGAGCGAGAUUACGCUUGAGCGCCCCUCUGAGGAUGCCCACGGGCGAUUGGGGCACGG, the Kd is reported as 29.8 nM.
For CCCAACUAGUGCCGAGCGAGAUUACGCUUGAGCGCCCCACUGAGGAUGCCCACGGGCGAUUGGGGCACGG, the Kd was 6.28 nM.
